Laboratory results as given in ChEMBL document CHEMBL5705905, “Pharmacological targeting of kinases MST1 and MST2 augments tissue repair and regeneration” (Sci Transl Med, 2016).

How the values were obtained:
[1] = target: T1, Serine/threonine-protein kinase 3 (Homo sapiens, UniProt Q13188); experiment: Inhibition of recombinant His-tagged full-length MST2 (unknown origin) expressing in Escherichia coli assessed as MOB1a phosphorylation level incubated for 30 min in the presence of 10 uM ATP by immunoblot analysis
T1 sequence (Q13188 whole entry): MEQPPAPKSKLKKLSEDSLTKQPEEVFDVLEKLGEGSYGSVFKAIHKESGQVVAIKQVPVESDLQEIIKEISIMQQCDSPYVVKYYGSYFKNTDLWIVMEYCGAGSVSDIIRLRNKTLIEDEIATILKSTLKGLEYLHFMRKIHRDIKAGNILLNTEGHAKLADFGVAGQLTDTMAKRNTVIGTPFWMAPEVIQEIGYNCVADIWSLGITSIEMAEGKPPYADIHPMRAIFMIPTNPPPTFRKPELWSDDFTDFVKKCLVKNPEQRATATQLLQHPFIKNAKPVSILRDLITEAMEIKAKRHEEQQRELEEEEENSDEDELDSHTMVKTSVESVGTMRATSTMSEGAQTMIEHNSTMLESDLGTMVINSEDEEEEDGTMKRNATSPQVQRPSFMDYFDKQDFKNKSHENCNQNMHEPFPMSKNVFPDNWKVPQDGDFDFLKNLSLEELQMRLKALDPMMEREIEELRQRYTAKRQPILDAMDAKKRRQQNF

[2] = target: Activin receptor type-1-like (Homo sapiens) (UniProt P37023); experiment: Inhibition of ACVRL1 (unknown origin) assessed as remaining activity at 1 uM by Kinome scan method relative to control
Procedure, shortened: (§1)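 Active-site-dependent competition-binding (KINOMEscan) panel of 468 kinases, test compound at 1 μM (from a 10 mM DMSO stock). Read-out is ctrl% = (test signal − positive control signal)/(negative control signal − positive control signal) × 100. DMSO is the negative control (100%) and a control compound is the positive control (0%). Lower ctrl% means tighter binding.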

[3] = target: 5'-AMP-activated protein kinase catalytic subunit alpha-2 (Homo sapiens) (UniProt P54646); experiment: Inhibition of AMPK-alpha2 (unknown origin) assessed as remaining activity at 1 uM by Kinome scan method relative to control; procedure, shortened: as §1
[4] = target: Serine/threonine-protein kinase BRSK1 (Homo sapiens) (UniProt Q8TDC3); experiment: Inhibition of BRSK1 (unknown origin) assessed as remaining activity at 1 uM by Kinome scan method relative to control; procedure, shortened: as §1
[5] = target: Serine/threonine-protein kinase DCLK3 (Homo sapiens) (UniProt Q9C098); experiment: Inhibition of DCAMKL3 (unknown origin) assessed as remaining activity at 1 uM by Kinome scan method relative to control
[6] = target: Mitogen-activated protein kinase kinase kinase 12 (Homo sapiens) (UniProt Q12852); experiment: Inhibition of DLK (unknown origin) assessed as remaining activity at 1 uM by Kinome scan method relative to control
[7] = target: Receptor-type tyrosine-protein kinase FLT3 (Homo sapiens) (UniProt P36888); experiment: Inhibition of FLT3 (unknown origin) assessed as remaining activity at 1 uM by Kinome scan method relative to control
[8] = target: Vascular endothelial growth factor receptor 3 (Homo sapiens) (UniProt P35916); experiment: Inhibition of FLT4 (unknown origin) assessed as remaining activity at 1 uM by Kinome scan method relative to control
[9] = target: Beta-adrenergic receptor kinase 1 (Homo sapiens) (UniProt P25098); experiment: Inhibition of GRK2 (unknown origin) assessed as remaining activity at 1 uM by Kinome scan method relative to control
[10] = target: Mast/stem cell growth factor receptor Kit (Homo sapiens) (UniProt P10721); experiment: Inhibition of KIT (unknown origin) assessed as remaining activity at 1 uM by Kinome scan method relative to control
[11] = target: Platelet-derived growth factor receptor beta (Homo sapiens) (UniProt P09619); experiment: Inhibition of PDGFRbeta (unknown origin) assessed as remaining activity at 1 uM by Kinome scan method relative to control
[12] = target: Protein kinase C iota type (Homo sapiens) (UniProt P41743); experiment: Inhibition of PRKCI (unknown origin) assessed as remaining activity at 1 uM by Kinome scan method relative to control
[13] = target: Ribosomal protein S6 kinase alpha-5 (Homo sapiens) (UniProt O75582); experiment: Inhibition of C-terminal kinase domain RPS6KA5 (unknown origin) assessed as remaining activity at 1 uM by Kinome scan method relative to control; procedure, shortened: as §1
[14] = target: Serine/threonine-protein kinase Sgk1 (Homo sapiens) (UniProt O00141); experiment: Inhibition of SGK (unknown origin) assessed as remaining activity at 1 uM by Kinome scan method relative to control
[15] = target: Tyrosine-protein kinase TXK (Homo sapiens) (UniProt P42681); experiment: Inhibition of TXK (unknown origin) assessed as remaining activity at 1 uM by Kinome scan method relative to control
[16] = target: Tyrosine-protein kinase Yes (Homo sapiens) (UniProt P07947); experiment: Inhibition of YES (unknown origin) assessed as remaining activity at 1 uM by Kinome scan method relative to control
Aurora kinase A = Aurora kinase A (Homo sapiens, UniProt O14965); experiment: Binding affinity to AURKA (unknown origin) assessed as dissociation constant
[17] = target: Mitogen-activated protein kinase kinase kinase 3 (Homo sapiens, UniProt Q99759); experiment: Binding affinity to MAP3K3 (unknown origin) assessed as dissociation constant

Sequence of Ribosomal protein S6 kinase alpha-5 (Homo sapiens) (O75582 whole entry, looked up, the tested form may be a part): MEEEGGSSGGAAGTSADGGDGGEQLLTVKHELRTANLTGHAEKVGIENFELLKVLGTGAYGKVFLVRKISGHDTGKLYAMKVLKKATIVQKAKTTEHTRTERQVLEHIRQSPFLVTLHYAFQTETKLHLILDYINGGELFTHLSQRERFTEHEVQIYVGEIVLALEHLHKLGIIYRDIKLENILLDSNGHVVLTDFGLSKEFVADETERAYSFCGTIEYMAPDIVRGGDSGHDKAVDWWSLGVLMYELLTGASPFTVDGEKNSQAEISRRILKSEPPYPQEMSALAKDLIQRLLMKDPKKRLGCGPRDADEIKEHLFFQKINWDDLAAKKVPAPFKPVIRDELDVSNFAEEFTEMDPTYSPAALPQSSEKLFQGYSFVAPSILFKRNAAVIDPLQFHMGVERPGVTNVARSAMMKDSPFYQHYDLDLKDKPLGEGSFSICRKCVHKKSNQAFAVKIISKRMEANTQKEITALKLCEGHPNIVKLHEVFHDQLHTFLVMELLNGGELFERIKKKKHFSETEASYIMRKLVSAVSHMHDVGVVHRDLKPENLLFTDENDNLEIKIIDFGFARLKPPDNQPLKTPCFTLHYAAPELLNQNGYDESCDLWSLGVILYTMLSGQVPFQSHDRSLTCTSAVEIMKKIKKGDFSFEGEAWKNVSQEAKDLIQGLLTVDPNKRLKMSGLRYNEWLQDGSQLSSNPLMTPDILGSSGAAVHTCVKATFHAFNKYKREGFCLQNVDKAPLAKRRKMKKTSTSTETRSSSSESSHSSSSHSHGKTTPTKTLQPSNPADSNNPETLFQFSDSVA
Sequence of Serine/threonine-protein kinase BRSK1 (Homo sapiens) (Q8TDC3 whole entry): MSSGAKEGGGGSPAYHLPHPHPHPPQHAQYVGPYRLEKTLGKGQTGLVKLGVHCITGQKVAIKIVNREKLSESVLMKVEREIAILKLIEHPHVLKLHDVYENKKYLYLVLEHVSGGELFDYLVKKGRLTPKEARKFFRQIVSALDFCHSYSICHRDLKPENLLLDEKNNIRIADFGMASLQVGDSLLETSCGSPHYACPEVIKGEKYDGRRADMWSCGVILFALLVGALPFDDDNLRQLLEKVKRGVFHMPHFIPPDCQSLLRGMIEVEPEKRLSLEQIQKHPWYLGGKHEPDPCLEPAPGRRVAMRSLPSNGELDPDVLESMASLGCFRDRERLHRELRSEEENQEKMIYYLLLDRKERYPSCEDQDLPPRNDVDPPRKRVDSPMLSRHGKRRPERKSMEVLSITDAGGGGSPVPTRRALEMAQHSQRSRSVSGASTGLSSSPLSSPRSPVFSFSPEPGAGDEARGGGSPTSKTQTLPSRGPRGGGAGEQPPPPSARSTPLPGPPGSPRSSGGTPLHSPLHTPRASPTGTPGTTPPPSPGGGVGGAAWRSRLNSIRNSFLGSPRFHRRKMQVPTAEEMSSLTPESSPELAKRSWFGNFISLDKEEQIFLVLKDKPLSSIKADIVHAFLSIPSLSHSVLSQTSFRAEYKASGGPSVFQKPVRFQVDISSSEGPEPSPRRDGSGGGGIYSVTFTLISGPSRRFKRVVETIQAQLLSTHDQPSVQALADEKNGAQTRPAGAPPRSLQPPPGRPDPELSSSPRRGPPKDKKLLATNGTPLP
Sequence of Serine/threonine-protein kinase DCLK3 (Homo sapiens) (Q9C098 whole entry): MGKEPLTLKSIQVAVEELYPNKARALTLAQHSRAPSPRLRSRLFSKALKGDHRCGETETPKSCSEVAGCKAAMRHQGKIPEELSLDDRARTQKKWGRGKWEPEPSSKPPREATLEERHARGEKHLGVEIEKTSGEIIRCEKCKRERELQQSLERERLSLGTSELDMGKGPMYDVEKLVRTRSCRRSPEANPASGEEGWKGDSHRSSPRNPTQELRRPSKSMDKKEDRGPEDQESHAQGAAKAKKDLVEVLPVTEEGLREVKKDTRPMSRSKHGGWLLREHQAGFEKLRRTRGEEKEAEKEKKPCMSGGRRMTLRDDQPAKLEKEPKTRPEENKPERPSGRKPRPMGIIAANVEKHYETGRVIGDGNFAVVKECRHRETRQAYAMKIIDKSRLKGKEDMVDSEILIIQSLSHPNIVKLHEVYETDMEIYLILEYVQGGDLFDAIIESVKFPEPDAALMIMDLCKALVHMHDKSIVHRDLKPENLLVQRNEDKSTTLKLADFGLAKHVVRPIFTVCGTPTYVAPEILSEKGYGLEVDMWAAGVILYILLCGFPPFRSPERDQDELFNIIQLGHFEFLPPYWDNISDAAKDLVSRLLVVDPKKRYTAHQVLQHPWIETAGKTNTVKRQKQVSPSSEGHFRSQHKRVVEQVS
Sequence of Mitogen-activated protein kinase kinase kinase 12 (Homo sapiens) (Q12852 whole entry): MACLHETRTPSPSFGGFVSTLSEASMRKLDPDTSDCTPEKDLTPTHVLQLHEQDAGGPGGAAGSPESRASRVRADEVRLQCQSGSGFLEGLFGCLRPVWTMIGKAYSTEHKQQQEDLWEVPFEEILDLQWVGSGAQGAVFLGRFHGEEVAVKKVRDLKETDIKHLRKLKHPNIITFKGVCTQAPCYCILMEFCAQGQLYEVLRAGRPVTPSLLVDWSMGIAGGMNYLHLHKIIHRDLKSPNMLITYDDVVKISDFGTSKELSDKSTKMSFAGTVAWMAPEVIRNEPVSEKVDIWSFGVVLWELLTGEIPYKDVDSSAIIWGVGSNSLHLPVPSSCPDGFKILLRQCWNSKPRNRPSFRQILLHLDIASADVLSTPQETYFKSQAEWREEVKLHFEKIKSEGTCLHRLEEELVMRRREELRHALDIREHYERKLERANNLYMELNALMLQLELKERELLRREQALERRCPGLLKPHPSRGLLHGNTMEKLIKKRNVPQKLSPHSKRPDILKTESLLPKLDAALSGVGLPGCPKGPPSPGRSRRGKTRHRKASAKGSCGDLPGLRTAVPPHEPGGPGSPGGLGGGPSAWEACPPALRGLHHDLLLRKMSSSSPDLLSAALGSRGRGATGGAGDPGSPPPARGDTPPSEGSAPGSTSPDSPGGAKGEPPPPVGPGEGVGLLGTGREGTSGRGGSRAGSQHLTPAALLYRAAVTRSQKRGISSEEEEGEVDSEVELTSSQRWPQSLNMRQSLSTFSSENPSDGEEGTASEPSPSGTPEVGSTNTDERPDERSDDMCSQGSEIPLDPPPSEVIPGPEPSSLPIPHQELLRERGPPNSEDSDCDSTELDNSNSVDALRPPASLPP
Sequence of 5'-AMP-activated protein kinase catalytic subunit alpha-2 (Homo sapiens) (P54646 whole entry, looked up): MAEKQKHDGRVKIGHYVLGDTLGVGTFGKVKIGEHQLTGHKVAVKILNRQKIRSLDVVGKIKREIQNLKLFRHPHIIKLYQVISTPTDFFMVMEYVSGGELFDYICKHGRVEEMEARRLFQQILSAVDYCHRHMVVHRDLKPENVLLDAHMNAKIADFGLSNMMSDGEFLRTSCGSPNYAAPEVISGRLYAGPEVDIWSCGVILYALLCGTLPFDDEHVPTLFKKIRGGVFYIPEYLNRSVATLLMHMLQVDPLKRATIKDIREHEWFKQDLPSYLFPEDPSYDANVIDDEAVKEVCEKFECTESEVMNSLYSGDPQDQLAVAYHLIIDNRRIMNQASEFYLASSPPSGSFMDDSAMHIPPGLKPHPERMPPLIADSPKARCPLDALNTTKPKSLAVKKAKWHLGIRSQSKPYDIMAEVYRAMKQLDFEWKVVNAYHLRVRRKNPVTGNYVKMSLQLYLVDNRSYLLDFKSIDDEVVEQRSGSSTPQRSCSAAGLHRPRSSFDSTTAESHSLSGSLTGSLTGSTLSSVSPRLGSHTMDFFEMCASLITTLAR
Sequence of Protein kinase C iota type (Homo sapiens) (P41743 whole entry, the tested form may be a part): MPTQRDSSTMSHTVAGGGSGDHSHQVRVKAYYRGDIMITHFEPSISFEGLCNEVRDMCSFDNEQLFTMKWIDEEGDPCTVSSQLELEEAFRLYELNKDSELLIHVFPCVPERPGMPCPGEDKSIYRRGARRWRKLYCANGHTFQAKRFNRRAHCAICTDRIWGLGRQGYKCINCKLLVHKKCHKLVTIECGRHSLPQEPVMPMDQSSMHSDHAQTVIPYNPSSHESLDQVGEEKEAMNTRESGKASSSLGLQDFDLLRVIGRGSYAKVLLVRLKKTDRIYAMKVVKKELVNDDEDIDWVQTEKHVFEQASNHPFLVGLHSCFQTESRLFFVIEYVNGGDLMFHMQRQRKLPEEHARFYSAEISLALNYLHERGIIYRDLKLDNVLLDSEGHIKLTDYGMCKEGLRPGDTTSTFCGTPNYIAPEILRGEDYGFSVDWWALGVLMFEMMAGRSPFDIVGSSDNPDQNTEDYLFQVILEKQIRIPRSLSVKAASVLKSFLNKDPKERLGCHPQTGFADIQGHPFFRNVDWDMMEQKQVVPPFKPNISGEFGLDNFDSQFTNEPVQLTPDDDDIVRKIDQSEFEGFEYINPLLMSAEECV
Sequence of Tyrosine-protein kinase Yes (Homo sapiens) (P07947 2-543 limits assumed): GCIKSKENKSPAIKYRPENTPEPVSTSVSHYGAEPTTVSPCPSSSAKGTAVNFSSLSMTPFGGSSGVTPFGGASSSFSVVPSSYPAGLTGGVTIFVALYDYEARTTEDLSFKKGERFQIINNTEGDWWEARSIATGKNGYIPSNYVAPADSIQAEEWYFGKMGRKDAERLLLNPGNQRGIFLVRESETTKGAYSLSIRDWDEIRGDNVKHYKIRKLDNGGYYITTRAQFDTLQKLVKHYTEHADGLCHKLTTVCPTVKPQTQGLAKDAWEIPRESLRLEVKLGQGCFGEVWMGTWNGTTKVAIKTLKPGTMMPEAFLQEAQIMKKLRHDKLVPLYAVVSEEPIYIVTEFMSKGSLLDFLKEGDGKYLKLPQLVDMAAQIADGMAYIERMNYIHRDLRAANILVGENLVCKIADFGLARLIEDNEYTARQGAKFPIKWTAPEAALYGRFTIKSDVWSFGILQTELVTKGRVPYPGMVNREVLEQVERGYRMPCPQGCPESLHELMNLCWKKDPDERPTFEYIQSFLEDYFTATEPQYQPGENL

CN1C(=O)c2sccc2N(C)c2nc(Nc3ccc(S(N)(=O)=O)cc3)ncc21
IC50 [1]: 34 nM | Activity [2]: 100% | Activity [3]: 100% | Activity [4]: 96% | Activity [5]: 100% | Activity [6]: 85% | Activity [7]: 100% | Activity [8]: 67% | Activity [9]: 100% | Activity [10]: 100% | Activity [11]: 90% | Activity [12]: 94% | Activity [13]: 81% | Activity [14]: 96% | Activity [15]: 90% | Activity [16]: 100% | Kd (Aurora kinase A): 13 nM | Kd [17]: 27 nM
